Experimental data reported in ChEMBL document CHEMBL1137180, “Synthesis and structure-activity relationship of a novel sulfone series of TNF-alpha converting enzyme inhibitors” (Bioorg Med Chem Lett, 2004).
pIC50, pKi: −log10 of the molar value.

Experiments:
[1] = system: Caco-2; assay: Permeability action in Caco-2 cells; assay type: functional, Homo sapiens
[2] = system: Mus musculus; assay: Compound was tested for anti TNF-alpha activity using LPS mouse model at 10 mg/kg p.o.; assay type: functional; settings: route oral
[3] = biological target: Disintegrin and metalloproteinase domain-containing protein 17 (Sus scrofa, UniProt O77636); assay: Inhibition of porcine Tumor necrosis factor- alpha converting enzyme (TACE, ADAM17)
Sequence of Disintegrin and metalloproteinase domain-containing protein 17 (Sus scrofa, UniProt O77636) (O77636 whole entry, the tested form may be a part): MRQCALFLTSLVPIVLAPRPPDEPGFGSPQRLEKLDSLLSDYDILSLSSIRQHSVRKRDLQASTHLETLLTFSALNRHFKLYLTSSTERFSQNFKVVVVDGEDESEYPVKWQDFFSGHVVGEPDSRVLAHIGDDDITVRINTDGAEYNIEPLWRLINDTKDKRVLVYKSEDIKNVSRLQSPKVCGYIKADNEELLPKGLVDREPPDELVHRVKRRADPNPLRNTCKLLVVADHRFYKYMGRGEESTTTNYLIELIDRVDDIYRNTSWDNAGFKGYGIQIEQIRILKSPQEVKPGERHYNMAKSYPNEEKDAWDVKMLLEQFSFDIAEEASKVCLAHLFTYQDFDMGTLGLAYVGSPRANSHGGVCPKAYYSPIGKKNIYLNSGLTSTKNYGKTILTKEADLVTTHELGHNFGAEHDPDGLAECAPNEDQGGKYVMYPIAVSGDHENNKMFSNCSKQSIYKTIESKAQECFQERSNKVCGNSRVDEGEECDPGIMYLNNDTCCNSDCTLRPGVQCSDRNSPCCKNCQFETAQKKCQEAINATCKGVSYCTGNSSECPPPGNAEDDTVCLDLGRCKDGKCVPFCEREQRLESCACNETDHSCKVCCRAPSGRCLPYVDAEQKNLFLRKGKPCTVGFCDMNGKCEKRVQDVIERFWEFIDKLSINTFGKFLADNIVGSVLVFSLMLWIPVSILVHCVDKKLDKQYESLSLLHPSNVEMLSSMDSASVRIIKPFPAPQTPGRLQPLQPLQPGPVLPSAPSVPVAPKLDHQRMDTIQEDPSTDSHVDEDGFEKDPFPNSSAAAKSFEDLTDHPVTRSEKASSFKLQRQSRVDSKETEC

[4] = biological target: Disintegrin and metalloproteinase domain-containing protein 17 (Homo sapiens, UniProt P78536); assay: Effect on TNF-Alpha release in LPS-stimulated human whole blood assay; assay type: functional, tissue-based
Sequence of Disintegrin and metalloproteinase domain-containing protein 17 (Homo sapiens, UniProt P78536) (P78536 whole entry, the tested form may be a part): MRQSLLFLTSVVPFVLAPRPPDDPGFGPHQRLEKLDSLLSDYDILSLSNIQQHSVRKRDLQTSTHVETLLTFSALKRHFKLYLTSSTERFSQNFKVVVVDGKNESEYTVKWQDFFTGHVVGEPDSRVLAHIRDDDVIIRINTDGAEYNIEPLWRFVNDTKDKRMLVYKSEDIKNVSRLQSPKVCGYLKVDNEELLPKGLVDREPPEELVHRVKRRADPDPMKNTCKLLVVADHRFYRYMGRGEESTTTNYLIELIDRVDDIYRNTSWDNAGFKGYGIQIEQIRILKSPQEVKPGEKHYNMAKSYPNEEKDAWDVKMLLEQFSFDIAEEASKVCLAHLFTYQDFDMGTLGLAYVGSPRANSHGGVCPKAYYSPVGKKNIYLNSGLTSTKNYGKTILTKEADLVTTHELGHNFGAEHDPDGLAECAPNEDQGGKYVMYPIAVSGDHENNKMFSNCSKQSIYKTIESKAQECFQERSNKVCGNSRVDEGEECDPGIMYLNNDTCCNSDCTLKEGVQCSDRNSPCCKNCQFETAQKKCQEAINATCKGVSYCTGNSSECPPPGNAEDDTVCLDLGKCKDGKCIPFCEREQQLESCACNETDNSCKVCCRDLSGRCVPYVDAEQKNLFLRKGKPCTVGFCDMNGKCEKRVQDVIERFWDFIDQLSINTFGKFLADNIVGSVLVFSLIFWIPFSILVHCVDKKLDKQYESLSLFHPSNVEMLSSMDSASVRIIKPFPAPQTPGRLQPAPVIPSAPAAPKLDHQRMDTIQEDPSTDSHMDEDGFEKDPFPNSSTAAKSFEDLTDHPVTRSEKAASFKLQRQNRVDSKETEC

[5] = biological target: T1, Interstitial collagenase (Homo sapiens, UniProt P03956); assay: Inhibition of Matrix metalloprotease-1 (MMP-1)
T1 sequence (P03956 whole entry): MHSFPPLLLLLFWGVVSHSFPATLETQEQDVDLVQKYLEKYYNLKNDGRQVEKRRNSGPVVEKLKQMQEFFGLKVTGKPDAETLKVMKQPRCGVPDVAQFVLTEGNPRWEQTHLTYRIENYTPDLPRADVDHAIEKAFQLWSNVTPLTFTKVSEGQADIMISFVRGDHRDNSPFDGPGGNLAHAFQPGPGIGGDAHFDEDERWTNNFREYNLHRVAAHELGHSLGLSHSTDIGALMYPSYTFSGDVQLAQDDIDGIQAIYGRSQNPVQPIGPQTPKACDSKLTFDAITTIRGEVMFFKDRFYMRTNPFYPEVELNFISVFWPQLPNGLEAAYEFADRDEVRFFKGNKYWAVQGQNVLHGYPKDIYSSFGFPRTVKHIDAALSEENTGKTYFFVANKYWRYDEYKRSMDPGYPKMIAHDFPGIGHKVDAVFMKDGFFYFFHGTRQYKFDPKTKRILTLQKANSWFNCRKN
In short: (§1)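 Inhibition is reported as Ki (nM) against each isolated MMP. Each value comes from a single determination, with no replicates.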

[6] = biological target: 72 kDa type IV collagenase (Homo sapiens, UniProt P08253); assay: inhibition of Matrix metalloprotease-2 (MMP-2); in short: as §1
Sequence of 72 kDa type IV collagenase (P08253 whole entry): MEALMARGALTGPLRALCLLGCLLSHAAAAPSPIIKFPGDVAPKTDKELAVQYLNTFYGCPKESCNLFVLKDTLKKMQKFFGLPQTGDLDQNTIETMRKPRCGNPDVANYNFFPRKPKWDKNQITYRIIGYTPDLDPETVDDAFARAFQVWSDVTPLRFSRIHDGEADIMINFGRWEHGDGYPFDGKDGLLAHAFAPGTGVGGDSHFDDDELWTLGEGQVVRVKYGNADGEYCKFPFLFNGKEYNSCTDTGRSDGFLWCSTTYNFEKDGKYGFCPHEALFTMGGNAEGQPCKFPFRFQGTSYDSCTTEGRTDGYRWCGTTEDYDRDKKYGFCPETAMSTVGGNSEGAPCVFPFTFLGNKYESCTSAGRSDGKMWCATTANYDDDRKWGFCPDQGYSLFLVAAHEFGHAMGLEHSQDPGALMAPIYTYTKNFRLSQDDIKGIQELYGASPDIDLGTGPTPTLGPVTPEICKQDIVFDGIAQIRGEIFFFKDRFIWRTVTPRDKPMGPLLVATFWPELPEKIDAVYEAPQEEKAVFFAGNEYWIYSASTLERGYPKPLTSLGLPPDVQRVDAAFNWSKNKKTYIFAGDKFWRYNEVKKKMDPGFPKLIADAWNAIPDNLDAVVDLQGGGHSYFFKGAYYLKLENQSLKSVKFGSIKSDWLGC

[7] = biological target: Matrix metalloproteinase-9 (Homo sapiens, UniProt P14780); assay: Inhibition of Matrix metalloprotease-9 (MMP-9); in short: as §1
Sequence of Matrix metalloproteinase-9 (P14780 whole entry): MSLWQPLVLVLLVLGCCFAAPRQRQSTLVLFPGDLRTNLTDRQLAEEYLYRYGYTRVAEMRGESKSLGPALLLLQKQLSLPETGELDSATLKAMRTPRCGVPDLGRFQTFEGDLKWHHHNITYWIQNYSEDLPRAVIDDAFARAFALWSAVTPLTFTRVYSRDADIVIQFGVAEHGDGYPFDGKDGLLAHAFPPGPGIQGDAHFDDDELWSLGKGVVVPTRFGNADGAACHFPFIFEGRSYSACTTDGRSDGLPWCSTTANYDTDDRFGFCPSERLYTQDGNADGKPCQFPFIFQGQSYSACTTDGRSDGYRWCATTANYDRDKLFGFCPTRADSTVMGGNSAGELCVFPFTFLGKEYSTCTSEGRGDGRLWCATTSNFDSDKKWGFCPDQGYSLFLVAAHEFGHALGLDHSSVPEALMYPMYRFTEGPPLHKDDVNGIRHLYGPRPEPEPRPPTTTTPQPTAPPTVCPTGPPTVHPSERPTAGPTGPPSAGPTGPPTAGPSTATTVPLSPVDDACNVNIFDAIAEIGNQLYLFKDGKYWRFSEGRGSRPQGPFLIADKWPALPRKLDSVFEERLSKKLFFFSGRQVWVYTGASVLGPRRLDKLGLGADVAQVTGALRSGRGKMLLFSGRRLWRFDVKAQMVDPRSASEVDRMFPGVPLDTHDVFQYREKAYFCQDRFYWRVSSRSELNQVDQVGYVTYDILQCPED

[8] = biological target: Collagenase 3 (Homo sapiens, UniProt P45452); assay: Inhibition of Matrix metalloprotease-13 (MMP-13); in short: as §1
[9] = system: Mus musculus; assay: Compound was tested for anti TNF-alpha activity using LPS mouse model at 5 mg/kg p.o.; assay type: functional; settings: route oral

pIC50 [4]	pKi [5]	pKi [6]	pKi [7]	pKi [8]	Compound	Caco-2 Papp [1] [×10⁻⁶ cm/s]	inhibition in vivo at 10 mg/kg [2] [%]	pIC50 [3]	inhibition in vivo at 5 mg/kg [9] [%]	ED50 [2] [mg/kg]
	< 5.31	5.88	< 5.68	< 5.30	Cc1cc(COc2ccc(S(=O)(=O)CC3(CC(=O)NO)CCCN3CC(C)C)cc2)c2ccccc2n1 (stereo not given)	0.7		7.70		
6.38	< 5.31	< 5.48	< 5.68	5.75	CCCCCN1CCC(CC(=O)NO)(CS(=O)(=O)c2ccc(OCc3cc(C)nc4ccccc34)cc2)C1 (stereo not given)			8.47	22	
6.99	< 5.31	< 5.48	< 5.68	5.58	Cc1cc(COc2ccc(S(=O)(=O)CC3(CC(=O)NO)CCN(C)CC3)cc2)c2ccccc2n1	0.2		> 8.70		
6.79	< 5.31	5.66	< 5.68	6.22	Cc1cc(COc2ccc(S(=O)(=O)CC3(CC(=O)NO)CCN(CC(C)C)C3)cc2)c2ccccc2n1 (stereo not given)	0.8		8.59	22	
7.11	< 5.31	5.88	5.68	6.19	Cc1cc(COc2ccc(S(=O)(=O)CC3(CC(=O)NO)CCN(C(C)C)C3)cc2)c2ccccc2n1 (stereo not given)	0.2		8.80	37	
6.30	< 5.31	< 5.48	< 5.68	< 5.30	Cc1cc(COc2ccc(S(=O)(=O)CC3(CC(=O)NO)CCCN(C(C)C)C3)cc2)c2ccccc2n1 (stereo not given)	0.2		8.57		
6.96	< 5.31	< 5.48	< 5.68	< 5.30	Cc1cc(COc2ccc(S(=O)(=O)CC3(CC(=O)NO)CCN(C)C3)cc2)c2ccccc2n1 (stereo not given)	0.3		8.49	28	
5.60	< 5.31	< 5.48	< 5.68	< 5.30	Cc1cc(COc2ccc(S(=O)(=O)CC3(CC(=O)NO)CCCN(CC(C)C)C3)cc2)c2ccccc2n1 (stereo not given)	0.7		8.48	25	
6.65	< 5.31	5.59	< 5.68	6.12	Cc1cc(COc2ccc(S(=O)(=O)CC3(CC(=O)NO)CCC3)cc2)c2ccccc2n1	4.9		> 9.00	86	
6.68	< 5.31	< 5.48	< 5.68	5.41	Cc1cc(COc2ccc(S(=O)(=O)CC3(CC(=O)NO)CCCN(C)C3)cc2)c2ccccc2n1 (stereo not given)	0.2		8.44	49	
< 5.52	< 5.31	< 5.48	< 5.68	5.49	Cc1cc(COc2ccc(S(=O)(=O)CC3(CC(=O)NO)CCCN3C)cc2)c2ccccc2n1 (stereo not given)	1.6		8.54		

Further lines, the compound ahead of its results:

Compound	pIC50 [4]	pKi [5]	pKi [6]	pKi [7]	pKi [8]	Caco-2 Papp [1] [×10⁻⁶ cm/s]	inhibition in vivo at 10 mg/kg [2] [%]	pIC50 [3]	inhibition in vivo at 5 mg/kg [9] [%]	ED50 [2] [mg/kg]
Cc1cc(COc2ccc(S(=O)(=O)CC3CN(C(C)C)CCC3C(=O)NO)cc2)c2ccccc2n1 (stereo not given)	6.64	< 5.31	< 5.48	< 5.68	< 5.30	0.1	38	8.82		
Cc1cc(COc2ccc(S(=O)(=O)CC3(CC(=O)NO)CCCCC3)cc2)c2ccccc2n1	6.06	< 5.31	5.85	< 5.68	5.92	22		> 9.00	59	
Cc1cc(COc2ccc(S(=O)(=O)CC3(CC(=O)NO)CCCC3)cc2)c2ccccc2n1	6.38	< 5.31	5.81	5.82	6.09	18		> 9.10		
Cc1cc(COc2ccc(S(=O)(=O)CC3(CC(=O)NO)CCCO3)cc2)c2ccccc2n1 (stereo not given)	6.04	< 5.31	< 5.48	< 5.68	< 5.30	5		9.00	57	
Cc1cc(COc2ccc(S(=O)(=O)CC3CCN(C(C)C)CC3C(=O)NO)cc2)c2ccccc2n1 (stereo not given)	< 6.00	< 5.31	< 5.48	< 5.68	< 5.30	0.65		> 7.96		
Cc1cc(COc2ccc(S(=O)(=O)CC3NCCCC3C(=O)NO)cc2)c2ccccc2n1 (stereo not given)	6.62	< 5.31	< 5.48	< 5.68	6.12	0.1		> 9.00		
CC(=O)N1CCCC1(CC(=O)NO)CS(=O)(=O)c1ccc(OCc2cc(C)nc3ccccc23)cc1 (stereo not given)		< 5.31	< 5.48	< 5.68	< 5.30	0.6		6.18		
Cc1cc(COc2ccc(S(=O)(=O)CC3CN(C)CCC3C(=O)NO)cc2)c2ccccc2n1 (stereo not given)	6.72	< 5.31	< 5.48	< 5.68	< 5.30	0.1		> 8.72		
Cc1cc(COc2ccc(S(=O)(=O)CC3(CC(=O)NO)CCOCC3)cc2)c2ccccc2n1	6.59	< 5.31	< 5.48	< 5.68	< 5.30			> 9.00		
Cc1cc(COc2ccc(S(=O)(=O)CC3CCNCC3C(=O)NO)cc2)c2ccccc2n1 (stereo not given)	6.60	< 5.31	< 5.48	< 5.68	< 5.30	0.1		> 8.82		
Cc1cc(COc2ccc(S(=O)(=O)CC3(CC(=O)NO)CCCCN3)cc2)c2ccccc2n1 (stereo not given)	6.20	< 5.31	< 5.48	< 5.68	6.12	1.7		> 9.00	50	
Cc1cc(COc2ccc(S(=O)(=O)CC3(CC(=O)NO)CCCCN3C)cc2)c2ccccc2n1 (stereo not given)	< 5.52	< 5.31	< 5.48	< 5.68	< 5.30	5.1		8.29		
CCC(C)N1CCCCC1(CC(=O)NO)CS(=O)(=O)c1ccc(OCc2cc(C)nc3ccccc23)cc1 (stereo not given)		< 5.31	< 5.48	< 5.30				> 7.32		
CONC(=O)[C@H]1CCCN(C)[C@@H]1C(=O)Nc1ccc(OCc2cc(C)nc3ccccc23)cc1	7.70	< 5.31	< 5.48	< 5.68		2.1	> 50	8.21		3
Cc1cc(COc2ccc(S(=O)(=O)CC3(CC(=O)NO)CCCN3)cc2)c2ccccc2n1 (stereo not given)	6.39	< 5.31	< 5.48	< 5.68	< 5.30	0.4		9.00	19	
Cc1cc(COc2ccc(S(=O)(=O)CC3(CC(=O)NO)CCCNC3)cc2)c2ccccc2n1 (stereo not given)	6.91	< 5.31	< 5.48	< 5.68	< 5.30	0.1		8.55	31	
Cc1cc(COc2ccc(S(=O)(=O)CC3C(C(=O)NO)CCCN3C)cc2)c2ccccc2n1 (stereo not given)	< 5.52	< 5.31	< 5.48	< 5.68	< 5.30			> 8.96		
Cc1cc(COc2ccc(S(=O)(=O)CC3(CC(=O)NO)COC3)cc2)c2ccccc2n1	6.23	< 5.31	< 5.48	< 5.68	< 5.30			9.00		
Cc1cc(COc2ccc(S(=O)(=O)CC3(CC(=O)NO)CCNC3)cc2)c2ccccc2n1 (stereo not given)	7.12	< 5.31	< 5.48	< 5.68	5.49	0.1		8.82	34	
Cc1cc(COc2ccc(S(=O)(=O)CC3CCN(C)CC3C(=O)NO)cc2)c2ccccc2n1 (stereo not given)	6.29	< 5.31	< 5.48	< 5.68	< 5.30	0.2		8.19		
Cc1cc(COc2ccc(S(=O)(=O)CC3(CC(=O)NO)CCNCC3)cc2)c2ccccc2n1		< 5.31	< 5.48	< 5.68	< 5.30	0.1		7.85	57	
